Experimental findings from ChEMBL document CHEMBL3244398, “Oxidative and cardiovascular studies on natural and synthetic catecholamines” (J Med Chem, 1978) are described below.

Data set [1] relates to Rattus norvegicus. Briefly: Acute pressor activity in iv dosed Sprague-Dawley rat assessed as duration of arterial systolic blood pressure by 30 mmHg maintenance. The class given is functional, Artery. Summed up:
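Iv jugular-cannula dosing was used in male normotensive Sprague-Dawley rats (380 ± 20 g), with arterial pressure recorded by carotid cannula and transducer. Six doses over a tenfold range were each given to four animals. Duration is the seconds for which blood pressure was […].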

A short description of data set [2]: physchem.

Each structure is given as a SMILES string.

Take `C[C@H](N)Cc1ccc(O)c(O)c1`: the Time in data set [1] amounted to 34 s. On the same count and under the same terms, the figure for `C[C@@H](N)Cc1ccc(O)c(O)c1` is 20 s. Take `CC(N)Cc1ccc(O)c(O)c1` (racemic): the pKa (usually the pH at which an ionisable group is half protonated) in data set [2] was determined as 10. Besides, the Time in data set [1] came to 22 s. In the same order, the values of `CNCC(C)c1ccc(O)c(O)c1` (racemic) are 10.5 and 28 s. Compound `CC(CN)c1ccc(O)c(O)c1.Cl` (racemic) registered a pKa in data set [2] of 10. In addition, in data set [1], the Time is given as 29 s. Regarding `CNCC(OC)c1ccc(O)c(O)c1.Cl` (racemic), the pKa in data set [2] amounted to 9.5. The Time in data set [1] was determined as 21 s. In data set [2], `NCC(O)c1ccc(O)c(O)c1` (racemic) yielded a pKa of 9. In addition, in data set [1], the Time came out at 32 s. Turning to `CNCCc1ccc(O)c(O)c1` [DEOXIEPINEPHRINE], the pKa in data set [2] was determined as 10.5. Further, the Time in data set [1] is 18 s. In data set [2], `CNC` [DIMETHYLAMINE] returned a pKa of 10.8. `NCCc1ccc(O)c(O)c1` [DOPAMINE] displayed a pKa in data set [2] of 10. For the same compound, in data set [1], the Time turned out to be 32 s.

In data set [2], `CNC[C@H](O)c1ccc(O)c(O)c1` [EPINEPHRINE] yielded a pKa of 9.5. Besides, the Time in data set [1] turned out to be 12 s. For the compound `CN` [METHYLAMINE], in data set [2], the pKa was found to be 10.6. For the compound `NC[C@H](O)c1ccc(O)c(O)c1` [NOREPINEPHRINE], in data set [1], the Time was 32 s.
